A selection: hits, their analogues and other compounds. The true share with any hit is near 3.4%.
IMP-1 inhibitor – IMP-1 metallo-beta-lactamase inhibitors, primary screen, biochemical, epi-absorbance readout, Pseudomonas aeruginosa enzyme | metallo-beta-lactamase IMP-1 (Pseudomonas aeruginosa) | purified IMP-1, nitrocefin hydrolysis, epi-absorbance fluorescence | inhibition, % at 5.6 µM | hit rate 0.45% among 290,000;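 active = inhibition above the mean plus 3 SD of all compounds in the same screening run, cut at about 4.5% in these data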
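Test system: recombinant IMP-1 enzyme, purified / Medium: HEPES buffer pH 7.1 with ZnSO4 and Brij 35 / Doses: single dose, 5.6 µM / Times: 25 °C, 15 min preincubation, 25 min reaction / Detection: Epi-absorbance via hydrolysed-nitrocefin quenching of white-plate fluorescence, 480/530 nm, EDTA stop / Evaluation: percent inhibition from optical density relative to buffer-blank wells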
ANO1 activ – TMEM16A chloride channel activators or potentiators, primary screen, cell-based, HTS; Anoctamin-1 (Mus musculus), Q8BHY3; HEK293 TMEM16A/YFP-H148Q/I152L, iodide quench fluorescence; active compounds read low; B-score at 10 µM; hit rate 0.3% among 340,000; AID 623877, 2012;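 active = fluorescence-ratio B-score plate-corrected deviation score at least 3 library SD below zero, with starting fluorescence score within 5 deviations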;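 note: channel opened by trigger with iodide after compound preincubation; score built on the fluorescence ratio of max minus min over baseline; more negative score means more quench and so TMEM16A activation or potentiation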
VIM-2 inh – VIM-2 metallo-beta-lactamase inhibitors, primary screen, biochemical, epi-absorbance readout, Pseudomonas aeruginosa enzyme | purified VIM-2, nitrocefin hydrolysis, epi-absorbance fluorescence | hit rate 0.89% among 290,000 | inhibition, % at 5.6 µM;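 active = inhibition above the mean of all tested compounds plus 3 SD, cutoff set per screening run, cut at about 7.5% in these data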;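 note: red hydrolysis product quenches plate fluorescence so inhibitors raise well fluorescence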
CHT inh – inhibitors of human choline transporter CHT. High affinity choline transporter 1 (Homo sapiens), Q9GZV3. CHT-expressing cells, membrane potential dye, choline response; active compounds read low. B-score at 10 µM. hit rate 0.86% among 310,000;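 active = B-score over 3 SD under the library average, and starting fluorescence ratio not unusually high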;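 note: choline stimulus applied at its EC90 after an EC20 pre-addition; B-score computed on integrated fluorescence ratio after choline addition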
CHT PAM – CHT positive allosteric modulators, primary screen, cell-based, membrane potential dye, choline EC20 | CHT-expressing cells; active compounds read high; LV-AA mutant CHT in HEK293 cells | AID 488977, 2010 | hit rate 0.49% among 310,000 | B-score at 10 µM | High affinity choline transporter 1 (Homo sapiens), Q9GZV3;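 active = initial fluorescence not abnormally high and integrated response B-score, plate-corrected, over 3 SD above library mean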
TMEM16A inh – TMEM16A chloride channel inhibitors, primary screen, cell-based, HTS. HEK293 TMEM16A/YFP iodide influx fluorescence, ionomycin. normalized B-score (activity score, 25-100; higher = stronger inhibition) at 10 µM. hit rate 1.2% among 310,000. AID 588511, 2011;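 active = ratio plate-corrected score three or more library SD toward inhibition, starting fluorescence score within five deviations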;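 note: score derived from kinetic fluorescence span divided by baseline fluorescence per well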
TMEM16A reconf – TMEM16A chloride channel inhibitors, confirmation, cell-based, re-confirmation; shares compounds with TMEM16A inh; HEK293 TMEM16A/YFP-H148Q, iodide quench fluorescence; ionomycin added to raise cell calcium; inhibition, % at 10 µM; hit rate 39% among 2,300; AID 652189, 2013;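 active = mean duplicate percent inhibition, scaled so buffer wells are 0 and the reference blocker 100, over three buffer SD above buffer mean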
TMEM16A Ca cntr – calcium mobilization in TMEM16A/YFP HEK293 cells, confirmation, counter-screen for TMEM16A inhibitor project. shares compounds with TMEM16A inh. Fluo4 calcium mobilization. calcium response (% of ionomycin), % at 10 µM. hit rate 2% among 2,300;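 active = duplicate-averaged calcium signal over 20% of the ionomycin maximum, relative to buffer baseline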;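 note: each well's signal is peak minus trough fluorescence divided by its pre-addition baseline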
Parental YFP cnt – iodide YFP quench changes in parental YFP-HEK293, counter-screen for TMEM16A inhibitor project, cell-based | shares compounds with TMEM16A inh | ionomycin | YFP ratio F(max-min)/F0 at 10 µM | 2,300 tested, under 10 active | AID 652233, 2013;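 active = yellow fluorescent protein signal ratio exceeding the buffer control mean by over 5 SD of those controls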;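 note: ratio is mean of duplicate wells from kinetic YFP trace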
ClC-1 inh – ClC-1 chloride channel inhibition, selectivity assay for TMEM16A inhibitor project, cell-based, voltage-dependent ClC-1; shares compounds with TMEM16A inh; CHO ClC-1-YFP, iodide influx fluorescence quench; iodide control reads 0, buffer control 100; ratio percent, % at 10 µM; 2,300 tested, under 10 active; AID 652236, 2013;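 active = duplicate-mean ratio percent above the mean of iodide-only control wells, which defines zero, plus 5 of their SD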;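 note: higher percent means stronger block of ClC-1 iodide influx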
Hits are given with their value.

Fc1cccc(Cc2noc(CN3CCOCC3)n2)c1 was read as IMP-1 inhibitor inactive, ANO1 activ inactive, VIM-2 inh inactive, CHT inh inactive, CHT PAM inactive and TMEM16A inh inactive.
CCOc1cc(/C=N/NC(=O)c2ccc(CN3CCOCC3)cc2)ccc1OCc1ccccc1 was read as IMP-1 inhibitor inactive, ANO1 activ inactive, VIM-2 inh inactive, CHT inh inactive, CHT PAM inactive, TMEM16A inh 25, TMEM16A reconf 21%, TMEM16A Ca cntr inactive, Parental YFP cnt inactive and ClC-1 inh inactive.
For COc1ccnc(N=CNOCc2cccc(C(F)(F)F)c2)c1C#N the results were IMP-1 inhibitor inactive, ANO1 activ inactive, VIM-2 inh inactive, CHT inh inactive, CHT PAM inactive and TMEM16A inh inactive.
`COc1ccc(C)cc1NC(=O)CSc1nnc(-c2ccc(Br)cc2)o1` gave IMP-1 inhibitor inactive, ANO1 activ inactive, VIM-2 inh inactive, CHT inh inactive, CHT PAM inactive, TMEM16A inh 100, TMEM16A reconf inactive, TMEM16A Ca cntr inactive, Parental YFP cnt inactive and ClC-1 inh inactive.
Screening COc1ccc(CN(C)C(=O)c2cccc(Oc3ccccc3)c2)c(OC)c1OC returned IMP-1 inhibitor inactive, ANO1 activ inactive, VIM-2 inh inactive, CHT inh inactive, CHT PAM inactive, TMEM16A inh 25, TMEM16A reconf 32%, TMEM16A Ca cntr inactive, Parental YFP cnt inactive and ClC-1 inh inactive.
CCCCNC(NCCCC)=C(S(=O)(=O)CC)S(=O)(=O)CC was read as IMP-1 inhibitor inactive, ANO1 activ inactive, VIM-2 inh inactive, CHT inh inactive, CHT PAM inactive, TMEM16A inh 25, TMEM16A reconf inactive, TMEM16A Ca cntr inactive, Parental YFP cnt inactive and ClC-1 inh inactive.
`O=C(O)CSC1CC(=O)N(c2ccc(Cl)cc2)C1=O` (configuration not stated) gave IMP-1 inhibitor inactive, ANO1 activ inactive, VIM-2 inh inactive, CHT inh inactive, CHT PAM inactive and TMEM16A inh inactive.
`CCCN(CCC)CCCNC(=O)c1cn(C)c2ccc(S(=O)(=O)N(C)C3CCCCC3)cc2c1=O` gave IMP-1 inhibitor inactive, ANO1 activ inactive, VIM-2 inh inactive, CHT inh inactive, CHT PAM inactive and TMEM16A inh inactive.
`COc1cc(C[C@@H](C)[C@@H](C)Cc2ccc(O)c(OC)c2)ccc1O` gave ANO1 activ inactive.
For COc1ccc2c(c1)CC/C(=C\Nc1ccc3c(c1)OCO3)C2=O the results were IMP-1 inhibitor inactive, ANO1 activ inactive, VIM-2 inh inactive, CHT inh inactive, CHT PAM inactive, TMEM16A inh 25, TMEM16A reconf inactive, TMEM16A Ca cntr inactive, Parental YFP cnt inactive and ClC-1 inh inactive.
For COc1ccc(Cl)cc1NS(=O)(=O)c1c(C)[nH]c(=O)[nH]c1=O the results were IMP-1 inhibitor inactive, ANO1 activ inactive, VIM-2 inh inactive, CHT inh inactive, CHT PAM inactive and TMEM16A inh inactive.
Screening CC(C)c1nc2c(c(=O)c3ccccc3n2C)c(=O)n1-c1ccc(F)cc1 returned IMP-1 inhibitor inactive, ANO1 activ inactive, VIM-2 inh inactive, CHT inh inactive, CHT PAM inactive and TMEM16A inh inactive.
Cc1cc(C(=O)COc2cccc(-n3cnnn3)c2)c(C)n1-c1ccccc1 was read as IMP-1 inhibitor inactive, ANO1 activ inactive, VIM-2 inh inactive, CHT inh inactive, CHT PAM inactive, TMEM16A inh 100, TMEM16A reconf inactive, TMEM16A Ca cntr inactive, Parental YFP cnt inactive and ClC-1 inh inactive.
`COc1cccc(-c2cc3onc(-c4ccccc4)c3c(=O)n2C)c1` gave ANO1 activ inactive, CHT inh inactive, CHT PAM inactive, TMEM16A inh 25, TMEM16A reconf inactive, TMEM16A Ca cntr inactive, Parental YFP cnt inactive and ClC-1 inh inactive.
COC(=O)c1ccc(-c2cc3onc(-c4ccccc4)c3c(=O)n2C)cc1 was read as ANO1 activ inactive, CHT inh inactive, CHT PAM inactive, TMEM16A inh 25, TMEM16A reconf inactive, TMEM16A Ca cntr inactive, Parental YFP cnt inactive and ClC-1 inh inactive.
O=C(OCc1ccccn1)c1ccc(COc2ccc3ccccc3c2)o1 was read as IMP-1 inhibitor inactive, ANO1 activ inactive, VIM-2 inh inactive, CHT inh inactive, CHT PAM inactive, TMEM16A inh 25, TMEM16A reconf 32%, TMEM16A Ca cntr inactive, Parental YFP cnt inactive and ClC-1 inh inactive.
Cn1c(N2CCN(S(=O)(=O)c3ccc(Cl)cc3)CC2)nc2ccccc21 was read as IMP-1 inhibitor inactive, ANO1 activ inactive, VIM-2 inh inactive, CHT inh inactive, CHT PAM inactive and TMEM16A inh inactive.
For N#Cc1nc(N2CCCC2)nc(N2CCCC2)n1 the results were IMP-1 inhibitor inactive, ANO1 activ inactive, VIM-2 inh inactive, CHT inh inactive, CHT PAM inactive, TMEM16A inh 100, TMEM16A reconf 22%, TMEM16A Ca cntr inactive, Parental YFP cnt inactive and ClC-1 inh inactive.
COc1ccc(OC)c(/C=C2/Sc3ccccc3C2=O)c1 was read as IMP-1 inhibitor inactive, ANO1 activ inactive, VIM-2 inh inactive, CHT inh inactive, CHT PAM inactive, TMEM16A inh inactive, TMEM16A reconf inactive, TMEM16A Ca cntr inactive, Parental YFP cnt inactive and ClC-1 inh inactive.
CCOC(=O)c1c(C)[nH]c(C(=O)COC(=O)CNC(=O)c2ccc(Br)cc2)c1C was read as IMP-1 inhibitor inactive, ANO1 activ inactive, VIM-2 inh inactive, CHT inh inactive, CHT PAM inactive and TMEM16A inh inactive.
`Cc1noc(C)c1COC(=O)C1CCN(S(=O)(=O)c2ccc(F)cc2)CC1` gave ANO1 activ inactive.
